Source: ChEMBL document CHEMBL1138476 (J Med Chem, 2009)
Converted amounts (≈) assume the structure as drawn.

Columns and labels:
[1] = target: T1, Corticotropin-releasing factor-binding protein (Homo sapiens, UniProt P24387); assay: Binding affinity to human recombinant CRF binding protein
T1 sequence (P24387 whole entry): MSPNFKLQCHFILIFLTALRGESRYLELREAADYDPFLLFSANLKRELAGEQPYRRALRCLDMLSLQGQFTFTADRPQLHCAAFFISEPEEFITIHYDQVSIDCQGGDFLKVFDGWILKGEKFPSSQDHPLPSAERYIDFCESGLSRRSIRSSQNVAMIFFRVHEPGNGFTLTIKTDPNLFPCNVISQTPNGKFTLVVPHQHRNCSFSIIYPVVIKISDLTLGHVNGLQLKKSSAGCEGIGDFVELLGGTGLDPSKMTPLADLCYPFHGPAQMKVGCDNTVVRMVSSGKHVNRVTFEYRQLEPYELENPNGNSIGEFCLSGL

[2] = tested on: Rattus norvegicus; assay: Effect on acute renal function in rat assessed as change in glucose level in urine per 100 gm body weight at 30 mg/kg, po (RVb= 9.9+/-1.9 mg/dl); format: functional
[3] = tested on: Rattus norvegicus; assay: Toxicity in rat assessed as total distance traveled at 3 mg/kg, po after 1 hr by spontaneous locomotor test; format: organism-based; design: dose 3 mg/kg, route oral; conditions: in vivo
Method in brief: (§1)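 Rat spontaneous locomotor activity test with oral dosing in 0.25% Methocel 1 h before testing, at doses up to 100 mg/kg. Values are mean ± SEM, with N rats per group, compared with the vehicle (zero-dose) group.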

[4] = Tmax in rat at 5 mg/kg, po; format: ADME, organism-based; design: dose 5 mg/kg, route oral; conditions: in vivo
Method in brief: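 Rats (n = 3) dosed iv at 1 mg/kg in 10% DMAC, 70% propylene glycol and deionized water, and orally at 5 mg/kg in 0.5% methylcellulose.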

[5] = tested on: Canis familiaris; assay: Effect on respiratory function in spontaneously breathing mongrel dog assessed as change in peak expiratory flow at 5 mg/kg after intravenous infusion for 15 mins (RVb= -8.4+/-6.6 %); format: functional, Canis lupus familiaris
[6] = tested on: Rattus norvegicus; assay: Anxiolytic activity in rat assessed as decrease in latency to exit dark chamber at 10 mg/kg, po by defensive withdrawal test relative to untreated control; format: functional; design: scale not given: the % may be the effect or the level left
Method in brief: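 Rat defensive withdrawal: latency to leave the dark chamber and explore the open field, maximum 900 s. Dosed orally in 0.25% Methocel 60 min before testing; n = 8 per dose, mean ± SEM. Analysed by Kruskal–Wallis followed by Mann–Whitney U against vehicle.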

[7] = Plasma concentration in spontaneously breathing dog at 5 mg/kg, iv after 15 mins; format: ADME, organism-based, Canis lupus familiaris; design: dose 5 mg/kg, route intravenous
Method in brief: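 Spontaneously breathing, barbiturate-anesthetized mongrel dogs (n = 4) infused iv at 5.0 mg/kg over 6 min. Total pooled plasma concentrations taken at 6, 15, 30 and 60 min.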

[8] = tested on: Canis familiaris; assay: Effect on respiratory function in spontaneously breathing mongrel dog assessed as change in pulmonary compliance at 5 mg/kg after intravenous infusion for 6 mins (RVb= 6.0+/-4.2 %); format: functional, Canis lupus familiaris
[9] = Half life in Beagle dog at 1 mg/kg, po by cassette dosing; format: ADME, organism-based, Canis lupus familiaris; design: dose 1 mg/kg, route oral; conditions: in vivo
[10] = tested on: Rattus norvegicus; assay: Ex vivo receptor occupancy of CRF receptor in rat brain at 1 mg/kg, po by [125I]sauvagine binding and autoradiography relative to control; format: functional
Method in brief: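 Rats were given 0.3, 1, 3, 10 or 30 mg/kg po in 0.25% Methocel 60 min before sacrifice. Brains were removed, sectioned and frozen at −80 °C. Ex vivo CRF receptor binding gave occupancy relative to vehicle-treated rats, reported as mean ± SEM.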

[11] = tested on: Canis familiaris; assay: Effect on respiratory function in spontaneously breathing mongrel dog assessed as change in mean arterial pressure at 5 mg/kg after intravenous infusion for 6 mins (RVb= 1.5+/-0.9 %); format: functional, Canis lupus familiaris, Artery
[12] = Oral bioavailability in chimpanzee at 1 mg/kg; format: ADME, organism-based, Pan troglodytes; conditions: in vivo
Method in brief: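 Two alert chimpanzees were given 1 mg/kg po as a 1 mg/mL suspension in 50:50 (v/v) 0.5% methylcellulose and Tang orange juice containing 1% Tween-80. EDTA blood was taken predose and at 2–96 h. Bioavailability was calculated against a 0.5 mg/kg iv dose given to one animal.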

[13] = tested on: Rattus norvegicus; assay: Toxicity in rat assessed as time spent on rotarod at 100 mg/kg, po after 1 hr by rotarod test; format: organism-based; design: dose 100 mg/kg, route oral; conditions: in vivo
Method in brief: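 Rats (N = 8 per dose) dosed po in 0.25% Methocel 1 h before rotorod testing. Time on rotorod in s, given as mean ± SEM against a vehicle (zero dose) group.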

[14] = Cmax in Beagle dog at 1 mg/kg, po by cassette dosing; format: ADME, organism-based, Canis lupus familiaris; design: dose 1 mg/kg, route oral; conditions: in vivo
[15] = Cmax in rat at 5 mg/kg, po; format: ADME, organism-based; design: dose 5 mg/kg, route oral; conditions: in vivo
Method in brief: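 Rats (n = 3) received 1 mg/kg iv in 10% DMAC, 70% propylene glycol and deionized water, or 5 mg/kg orally in 0.5% methylcellulose.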

[16] = target: T2, Adenosine receptor A1 (Rattus norvegicus, UniProt P25099); assay: Binding affinity to rat adenosine A1 receptor expressed in CHO cells; format: cell-based
T2 sequence (P25099 whole entry): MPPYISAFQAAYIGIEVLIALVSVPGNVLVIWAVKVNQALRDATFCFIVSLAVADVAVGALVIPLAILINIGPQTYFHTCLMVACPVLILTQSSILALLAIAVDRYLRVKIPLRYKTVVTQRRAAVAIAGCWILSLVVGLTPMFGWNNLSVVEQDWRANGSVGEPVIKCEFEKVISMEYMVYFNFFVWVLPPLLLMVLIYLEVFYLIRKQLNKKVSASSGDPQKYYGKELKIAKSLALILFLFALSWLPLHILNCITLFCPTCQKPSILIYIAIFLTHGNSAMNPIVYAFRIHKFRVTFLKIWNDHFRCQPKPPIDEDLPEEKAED
Method in brief: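 Cloned rat adenosine A1 receptor transfected into CHO cells, part of a contracted screen.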

[17] = tested on: Canis familiaris; assay: Effect on respiratory function in spontaneously breathing mongrel dog assessed as change in respiration rate at 5 mg/kg after intravenous infusion for 30 mins (RVb= -4.5+/-8.2 %); format: functional, Canis lupus familiaris
[18] = tested on: Canis familiaris; assay: Effect on respiratory function in spontaneously breathing mongrel dog assessed as change in tidal volume at 5 mg/kg after intravenous infusion for 30 mins (RVb= 6.1+/-5.6 %); format: functional, Canis lupus familiaris
[19] = Solubility in acetone; format: physicochemical
[20] = tested on: Canis familiaris; assay: Effect on respiratory function in spontaneously breathing mongrel dog assessed as change in pulmonary compliance at 5 mg/kg after intravenous infusion for 60 mins (RVb= -4.8+/-[…]); format: functional, Canis lupus familiaris
[21] = tested on: Canis familiaris; assay: Effect on respiratory function in spontaneously breathing mongrel dog assessed as change in respiration rate at 5 mg/kg after intravenous infusion for 60 mins (RVb= -19.5+/-16.3 %); format: functional, Canis lupus familiaris
[22] = Cmax in chimpanzee at 1 mg/kg, po; format: ADME, organism-based, Pan troglodytes; design: dose 1 mg/kg, route oral; conditions: in vivo
Method in brief: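 Chimpanzee PK. Oral: 1 mg/kg in two alert animals, given as a 1 mg/mL suspension in 50–50 (v/v) 0.5% methylcellulose/Tang orange juice with 1% Tween-80. IV: 0.5 mg/kg in one animal in 10% DMAC, 70% propylene glycol and deionized water, infused over 10 min (0.2 mL/kg). EDTA blood was taken predose and at 2–96 h; iv sampling added 6, 15 and 30 min.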

[23] = tested on: Rattus norvegicus; assay: Toxicity in rat assessed as total distance traveled at 10 mg/kg, po after 1 hr by spontaneous locomotor test; format: functional; method in brief: as §1

IC50 [1]: > 1 µM
Tmax [4]: 0.75 h
concentration at 0.25 h [7]: 835 nM
half-life [9]: 10.7 h
bioavailability [12]: 49%
Cmax [14]: 301 nM
Cmax [15]: 1260 nM
Ki [16]: 2.66 µM
solubility [19]: 460 mg/mL (≈ 1350 mM)
Cmax [22]: 840 nM
Compound: CC[C@@H](C)Nc1nc(C)nc2c(-c3ccc(OC)nc3C)c(C)nn12 [PEXACERFONT]
Activity [2]: 4.4 mg/dL
Activity [3]: 5639 cm
Activity [5]: -0.1%
Activity [6]: 65%
Activity [8]: -2.5%
Activity [10]: 26%
Activity [11]: 3.8%
Time [13]: 121 s
Activity [17]: -32.5%
Activity [18]: -15.2%
Activity [20]: 33.8%
Activity [21]: -14.6%
Activity [23]: 3695 cm
